Assay results taken from ChEMBL document CHEMBL1938254, “Semisynthetic neoboutomellerone derivatives as ubiquitin-proteasome pathway inhibitors” (Bioorg Med Chem, 2012).

Columns and labels:
Assay type in all cases: cell-based
DLD-1 [1] = test: Inhibition of 20S proteasome in human DLD1 cells transfected with 4Ub-Luc gene assessed as bioluminescence induction factor at 5 uM after 8 hrs by luciferase reporter gene assay relative to epoxomicin
In short: (§1)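 Stably transfected DLD-1 cells expressing 4Ub-Luc reporter, cultured in MEM with 5% heat-inactivated serum. Seeded at 10⁴ cells/well and treated with compound or solvent for 8 h. Luciferase activity in lysates read by luminometer. Induction factor = signal of treated over untreated cells, normalised to epoxomicin at 10^-7 M run in parallel (set to 100). IF ≥10 counted active.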

DLD-1 [2] = test: Inhibition of 20S proteasome activity in human DLD1 cells transfected with 4Ub-Luc gene assessed as bioluminescence induction factor at 10 uM after 8 hrs by luciferase reporter gene assay relative to epoxomicin; in short: as §1
DLD-1 [3] = test: Inhibition of 20S proteasome in human DLD1 cells transfected with 4Ub-Luc gene assessed as bioluminescence induction factor at 1 uM after 8 hrs by luciferase reporter gene assay relative to epoxomicin; in short: as §1

Row | Structure (SMILES) | fold change (FC) (DLD-1 [1]) | fold change (FC) (DLD-1 [2]) | fold change (FC) (DLD-1 [3])
1 | C=C(C(=O)[C@H](OC(C)=O)[C@@H](C)[C@H]1[C@@H](OC(C)=O)C[C@@]2(C)[C@@H]3CC[C@H]4[C@H](C)C(=O)C=C[C@@]45C[C@@]35CC[C@]12CO)[C@@H](C)CO | 12 | 1.1 | 1.2
2 | C=C(C(=O)[C@H](OC(C)=O)[C@@H](C)[C@H]1[C@@H](OC(C)=O)C[C@@]2(C)[C@@H]3CC[C@H]4[C@H](C)C(=O)C=C[C@@]45C[C@@]35CC[C@]12C)[C@@H](C)COC(=O)CNCCCNCCCCNCCCN | 1.4 | 11 | 1.1
3 | C=C(C(=O)[C@H](OC(=O)CCC(=O)O)[C@@H](C)[C@H]1[C@@H](OC(C)=O)C[C@@]2(C)[C@@H]3CC[C@H]4[C@H](C)C(=O)C=C[C@@]45C[C@@]35CC[C@]12C)[C@@H](C)COC(=O)CCC(=O)O | 1.1 | 1.2 | 1.2
4 | C=C(C(=O)[C@H](O)[C@@H](C)[C@H]1[C@@H](OC(C)=O)C[C@@]2(C)[C@@H]3CC[C@H]4[C@H](C)C(=O)CC[C@@]45C[C@@]35CC[C@]12C)[C@@H](C)CO | 10 | 77 | 1.2
5 | CC(=O)O[C@H]1C[C@@]2(C)[C@@H]3CC[C@H]4[C@H](C)/C(=N/OCc5ccccc5)C=C[C@@]45C[C@@]35CC[C@]2(C)[C@H]1[C@H](C)[C@@H](OC(C)=O)C(=O)C(CNOCc1ccccc1)[C@@H](C)CO (stereo partly drawn) | 0.9 | 0.9 | 0.9
6 | C=C(C(=O)[C@H](OC(C)=O)[C@@H](C)[C@H]1[C@@H](OC(C)=O)C[C@@]2(C)[C@@H]3CC[C@H]4[C@H](C)C(=O)C=C[C@@]45C[C@@]35CC[C@]12C)[C@@H](C)COC(=O)CN | 76 | 56 | 1.4
7 | C=C(C(=O)[C@H](OC(C)=O)[C@@H](C)[C@H]1[C@@H](OC(C)=O)C[C@@]2(C)[C@@H]3CC[C@H]4[C@H](C)C(=O)C=C[C@@]45C[C@@]35CC[C@]12C)[C@@H](C)C=O | 70 | 31 | 1
8 | C=C(C(=O)[C@H](OC(C)=O)[C@@H](C)[C@H]1[C@@H](OC(C)=O)C[C@@]2(C)[C@@H]3CC[C@H]4[C@H](C)C(=O)C=C[C@@]45C[C@@]35CC[C@]12C)[C@@H](C)CO[C@@]1(C)O[C@@H]2O[C@@H](COC(C)=O)[C@H](OC(C)=O)[C@@H](OC(C)=O)[C@@H]2O1 | 59 | 48 | 2
9 | C=C(C(=O)[C@H](OC(C)=O)[C@@H](C)[C@H]1[C@@H](OC(C)=O)C[C@@]2(C)[C@@H]3CC[C@H]4[C@H](C)C(=O)C[C@H](O)[C@@]45C[C@@]35CC[C@]12C)[C@@H](C)CO | 11 | 74 | 1.6
10 | C=C(C(=O)[C@H](OC(C)=O)[C@@H](C)[C@H]1[C@@H](OC(C)=O)C[C@@]2(C)[C@@H]3CC[C@H]4[C@H](C)C(=O)C=C[C@@]45C[C@@]35CC[C@]12C)[C@@H](C)CN1C(=O)CN(CCCN(CCCCN(CCCNC(=O)OC(C)(C)C)C(=O)OC(C)(C)C)C(=O)OC(C)(C)C)C1=O | 30 | 37 | 1
11 | C=C(C(=O)[C@H](OC(C)=O)[C@@H](C)[C@H]1[C@@H](OC(C)=O)C[C@@]2(C)[C@@H]3CC[C@H]4[C@H](C)C(=O)C=C[C@@]45C[C@@]35CC[C@]12C)[C@@H](C)COS(=O)(=O)O | 1.4 | 1.6 | 1.4
12 | CO/N=C1/C=C[C@]23C[C@]24CC[C@]2(C)[C@@H]([C@H](C)[C@@H](OC(C)=O)C(=O)C(CNOC)[C@@H](C)CO)[C@@H](OC(C)=O)C[C@@]2(C)[C@@H]4CC[C@H]3[C@@H]1C (stereo partly drawn) | 0.7 | 0.6 | 1
13 | CC(=O)O[C@H]1C[C@@]2(C)[C@@H]3CC[C@H]4[C@H](C)C(=O)C=C[C@@]45C[C@@]35CC[C@]2(C)[C@H]1[C@H](C)C=O | 1.3 | 3 | –
